# Laboratory results as given in ChEMBL document CHEMBL4689842, “EUbOPEN Chemogenomics Library wave 1” (2021).
# Test system: U2OS
# Assay: Multiplex assay against U2OS
# Type: toxicity, cell-based
# Settings: human
# Method in brief: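 Four dyes were applied at seeding to live cells: Hoechst33342, BioTracker Green Microtubule Cytoskeleton Dye, MitoTracker Red and Annexin V Alexa Fluor 680. Imaging after compound addition used a CQ1 microscope at 37°C and 5% CO2. CellPathfinder machine-learning gating then sorted cells into Hoechst high-intensity objects or normal cells, normal cells into healthy, pyknosed or fragmented nuclei, and pyknosed cells into mitotic or apoptotic, with tubulin, mitochondrial-mass and membrane-permeability phenotypes given as per cents of healthy-nucleus cells.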
# [1] = 12 h, 1 µM, compound concentration 1 uM, replicate 1
# [2] = 12 h, 1 µM, compound concentration 1 uM, replicate 2
# [3] = 12 h, 10 µM, compound concentration 10 uM, replicate 1
# [4] = 12 h, 10 µM, compound concentration 10 uM, replicate 2
# [5] = 24 h, 1 µM, compound concentration 1 uM, replicate 1
# [6] = 24 h, 1 µM, compound concentration 1 uM, replicate 2
# [7] = 24 h, 10 µM, compound concentration 10 uM, replicate 1
# [8] = 24 h, 10 µM, compound concentration 10 uM, replicate 2
smiles,measurement,setting,value
Cl.Cn1c2c(c3ccc(Cl)c(Cl)c31)C(C#N)C1(CCNCC1)NC2=O (configuration not stated),Population Apoptotic (%),[1],30%
same,Population Fragmented Nuclei (%),[1],2%
same,Population Healthy Nuclei (%),[1],90%
same,Population Hoechst High Intensity Objects (%),[1],1%
same,Population Mitochondria Different-Phenotype (%),[1],14%
same,Population Mitotic Cells (%),[1],69%
same,Population Normal (%),[1],98%
same,Population Pyknosed Nuclei (%),[1],7%
same,Population Tubulin-Different-Phenotype (%),[1],19%
same,Total Cell Count,[1],137
same,Population Apoptotic (%),[2],0%
same,Population Fragmented Nuclei (%),[2],4%
same,Population Healthy Nuclei (%),[2],94%
same,Population Hoechst High Intensity Objects (%),[2],13%
same,Population Membrane Permeable-Phenotype (%),[2],9%
same,Population Mitochondria Different-Phenotype (%),[2],36%
same,Population Mitotic Cells (%),[2],100%
same,Population Normal (%),[2],86%
same,Population Pyknosed Nuclei (%),[2],0%
same,Population Tubulin-Different-Phenotype (%),[2],38%
same,Total Cell Count,[2],159
same,Population Apoptotic (%),[3],56%
same,Population Fragmented Nuclei (%),[3],20%
same,Population Healthy Nuclei (%),[3],20%
same,Population Hoechst High Intensity Objects (%),[3],3%
same,Population Membrane Permeable-Phenotype (%),[3],53%
same,Population Mitochondria Different-Phenotype (%),[3],80%
same,Population Mitotic Cells (%),[3],43%
same,Population Normal (%),[3],96%
same,Population Pyknosed Nuclei (%),[3],58%
same,Population Tubulin-Different-Phenotype (%),[3],96%
same,Total Cell Count,[3],183
same,Population Apoptotic (%),[4],61%
same,Population Fragmented Nuclei (%),[4],22%
same,Population Healthy Nuclei (%),[4],27%
same,Population Hoechst High Intensity Objects (%),[4],24%
same,Population Membrane Permeable-Phenotype (%),[4],36%
same,Population Mitochondria Different-Phenotype (%),[4],90%
same,Population Mitotic Cells (%),[4],38%
same,Population Normal (%),[4],75%
same,Population Pyknosed Nuclei (%),[4],49%
same,Population Tubulin-Different-Phenotype (%),[4],95%
same,Total Cell Count,[4],123
same,Population Apoptotic (%),[5],40%
same,Population Fragmented Nuclei (%),[5],4%
same,Population Healthy Nuclei (%),[5],88%
same,Population Hoechst High Intensity Objects (%),[5],1%
same,Population Membrane Permeable-Phenotype (%),[5],5%
same,Population Mitochondria Different-Phenotype (%),[5],13%
same,Population Mitotic Cells (%),[5],60%
same,Population Normal (%),[5],98%
same,Population Pyknosed Nuclei (%),[5],6%
same,Population Tubulin-Different-Phenotype (%),[5],26%
same,Total Cell Count,[5],129
same,Population Apoptotic (%),[6],75%
same,Population Fragmented Nuclei (%),[6],3%
same,Population Healthy Nuclei (%),[6],93%
same,Population Hoechst High Intensity Objects (%),[6],10%
same,Population Membrane Permeable-Phenotype (%),[6],8%
same,Population Mitochondria Different-Phenotype (%),[6],29%
same,Population Mitotic Cells (%),[6],25%
same,Population Normal (%),[6],89%
same,Population Pyknosed Nuclei (%),[6],2%
same,Population Tubulin-Different-Phenotype (%),[6],31%
same,Total Cell Count,[6],157
same,Population Apoptotic (%),[7],85%
same,Population Fragmented Nuclei (%),[7],37%
same,Population Healthy Nuclei (%),[7],10%
same,Population Hoechst High Intensity Objects (%),[7],16%
same,Population Membrane Permeable-Phenotype (%),[7],92%
same,Population Mitochondria Different-Phenotype (%),[7],100%
same,Population Mitotic Cells (%),[7],14%
same,Population Normal (%),[7],83%
same,Population Pyknosed Nuclei (%),[7],52%
same,Population Tubulin-Different-Phenotype (%),[7],92%
same,Total Cell Count,[7],231
same,Population Apoptotic (%),[8],76%
same,Population Fragmented Nuclei (%),[8],33%
same,Population Healthy Nuclei (%),[8],17%
same,Population Hoechst High Intensity Objects (%),[8],30%
same,Population Membrane Permeable-Phenotype (%),[8],75%
same,Population Mitochondria Different-Phenotype (%),[8],91%
same,Population Mitotic Cells (%),[8],23%
same,Population Normal (%),[8],69%
same,Population Pyknosed Nuclei (%),[8],49%
same,Population Tubulin-Different-Phenotype (%),[8],91%
same,Total Cell Count,[8],164
